Reference: ChEMBL document CHEMBL3596173, “Structural Requirements for CNS Active Opioid Glycopeptides” (J Med Chem, 2015)
Non-standard residues stand in square brackets, D forms with d. Residues, ends and D or L forms follow the SMILES beside them. *: point of attachment. βGlc = OC[C@H]1O[C@@H](*)[C@H](O)[C@@H](O)[C@@H]1O; Aib = CC(C)(N)C(=O)O; GABA = NCCCC(=O)O

How the values were obtained:
[1] = target: T1, Delta-type opioid receptor (Homo sapiens, UniProt P41143); assay: Displacement of [3H]-naltrindole from human delta opioid receptor expressed in CHO cells after 3 hrs by scintillation counting analysis; format: cell-based
T1 sequence (P41143 whole entry): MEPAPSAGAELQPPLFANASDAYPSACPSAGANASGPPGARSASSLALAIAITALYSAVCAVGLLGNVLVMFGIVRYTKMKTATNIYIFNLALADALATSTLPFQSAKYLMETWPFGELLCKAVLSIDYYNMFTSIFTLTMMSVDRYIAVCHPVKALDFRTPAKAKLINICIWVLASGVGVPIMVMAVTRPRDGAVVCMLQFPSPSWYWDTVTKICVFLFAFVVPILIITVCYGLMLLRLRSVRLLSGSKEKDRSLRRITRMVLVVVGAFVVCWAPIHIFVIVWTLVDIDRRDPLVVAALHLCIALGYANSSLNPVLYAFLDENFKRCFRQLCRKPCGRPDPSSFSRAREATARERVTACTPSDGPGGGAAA
Method in brief: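 Binding used CHO-cell membranes bearing human δ receptor and 0.2 nM (final) [3H]naltrindole, incubated 3 h at 25 °C in 50 mM Tris-HCl pH 7.5. Nonspecific binding was defined with 100 μM naloxone. Samples were glass-fiber filtered, washed with cold buffer and scintillation counted. IC50 came from a log-probit least-squares fit and was converted to Ki as IC50/(1+S).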

[2] = target: T2, Kappa-type opioid receptor (Homo sapiens, UniProt P41145); assay: Displacement of [3H]-U69593 from human kappa opioid receptor expressed in CHO cells after 60 mins by scintillation counting analysis; format: cell-based
T2 sequence (P41145 whole entry): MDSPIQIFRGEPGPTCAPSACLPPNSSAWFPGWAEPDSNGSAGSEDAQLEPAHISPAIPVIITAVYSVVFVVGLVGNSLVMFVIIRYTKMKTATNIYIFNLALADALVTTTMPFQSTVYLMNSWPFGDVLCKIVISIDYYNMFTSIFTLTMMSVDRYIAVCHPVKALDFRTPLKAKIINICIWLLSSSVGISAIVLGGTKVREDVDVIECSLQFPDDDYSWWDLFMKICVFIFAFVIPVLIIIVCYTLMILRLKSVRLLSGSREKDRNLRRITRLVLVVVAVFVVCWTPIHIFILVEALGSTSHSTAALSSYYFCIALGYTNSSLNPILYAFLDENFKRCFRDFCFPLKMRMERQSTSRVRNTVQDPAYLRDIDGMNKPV
Method in brief: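 Human κ receptor stably expressed in CHO cells was used as a membrane prep. It was incubated with 1 nM (final) [3H]U69,593 for 60 min at 25 °C in 50 mM Tris-HCl pH 7.5, with 10 μM naloxone defining nonspecific binding. Samples were filtered through glass-fiber filters presoaked ≥30 min in 0.1% polyethylenimine, washed cold and scintillation counted. Ki was derived from a log-probit IC50 via IC50/(1+S).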

[3] = target: Mu-type opioid receptor (Homo sapiens, UniProt P35372); assay: Displacement of [3H]-DAMGO from human mu opioid receptor expressed in CHO cells after 60 mins by scintillation counting analysis; format: cell-based
Mu-type opioid receptor, sequence (P35372 whole entry): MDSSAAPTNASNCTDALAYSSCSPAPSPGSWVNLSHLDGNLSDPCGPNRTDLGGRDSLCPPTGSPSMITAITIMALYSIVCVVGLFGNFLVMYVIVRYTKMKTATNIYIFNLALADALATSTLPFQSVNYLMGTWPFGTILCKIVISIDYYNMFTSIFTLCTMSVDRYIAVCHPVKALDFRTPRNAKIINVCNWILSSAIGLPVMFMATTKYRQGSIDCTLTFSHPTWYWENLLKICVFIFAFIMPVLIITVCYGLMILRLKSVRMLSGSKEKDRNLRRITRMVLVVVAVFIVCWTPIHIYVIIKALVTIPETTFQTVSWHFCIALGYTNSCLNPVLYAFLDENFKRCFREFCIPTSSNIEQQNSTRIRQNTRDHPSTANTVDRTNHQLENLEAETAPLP
Method in brief: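 Membranes from CHO cells stably expressing human μ receptor were incubated with 0.25 nM (final) [3H]DAMGO in 50 mM Tris-HCl pH 7.5 for 60 min at 25 °C. Bound radioligand was separated by glass-fiber filtration with cold buffer washes and counted by scintillation. IC50 came from a least-squares log-probit fit, and Ki from IC50/(1+S).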

[4] = target: T1, Delta-type opioid receptor; assay: Displacement of [3H]-naltrindole from human delta opioid receptor expressed in CHO cells at 10 uM after 3 hrs by scintillation counting analysis relative to control; format: cell-based
[5] = target: T2, Kappa-type opioid receptor; assay: Displacement of [3H]-U69593 from human kappa opioid receptor expressed in CHO cells at 10 uM after 60 mins by scintillation counting analysis […]; format: cell-based
[6] = test system: Mus musculus; assay: Antinociceptive activity in icv dosed CD-1 mouse by 55 degC warm water tail-flick test; format: functional
Method in brief: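 Male CD-1 mice (27−30 g), 8−10 per group. Compound in distilled water, given icv under light ether anaesthesia, 2 mm caudal and 2 mm lateral from bregma. 55 °C warm-water tail-flick: baseline latency taken first, and mice not responding within 5 s excluded. Retested at various times after dosing. %Antinociception = 100(test − control latency)/(10 − control latency). A50 doses derived.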

[7] = test system: Mus musculus; assay: Antinociceptive activity in iv dosed CD-1 mouse by 55 degC warm water tail-flick test; format: functional
Method in brief: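 Male CD-1 mice (27−30 g), 8−10 per group. Compound in 0.9% saline, injected into the tail vein at 0.1 mL/10 g after the vein was dilated in 40 °C water. Tail immersion in 55 °C water, with baseline latency first and 5 s non-responders excluded. Tested at intervals post-dose. %Antinociception = 100(test − control latency)/(10 − control latency). A50 values obtained.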

Row | SMILES | Ki [1] | Ki [2] | Ki [3] | also measured
1 | CC(C)C[C@H](NC(=O)[C@H](CO[C@@H]1O[C@H](CO)[C@@H](O)[C@H](O)[C@H]1O)NC(=O)[C@H](CCCCN)NC(=O)[C@H](CC(C)C)NC(=O)[C@H](C)NC(=O)[C@H](CCCCN)NC(=O)[C@H](CCC(=O)O)NC(=O)C(C)(C)NC(=O)[C@H](CC(C)C)NC(=O)[C@H](CC(N)=O)NC(=O)[C@@H]1CCCN1C(=O)[C@@H]1CCCN1C(=O)[C@H](Cc1ccccc1)N(C)C(=O)CNC(=O)[C@@H](C)NC(=O)[C@@H](N)Cc1ccc(O)cc1)C(N)=O | 2300 nM | 19 nM | 15 nM | 
2 | CC(C)C[C@H](NC(=O)[C@H](CO[C@@H]1O[C@H](CO)[C@@H](O)[C@H](O)[C@H]1O)NC(=O)[C@H](CCCCN)NC(=O)[C@H](CC(C)C)NC(=O)[C@H](C)NC(=O)[C@H](CCCCN)NC(=O)[C@H](CCC(=O)O)NC(=O)C(C)(C)NC(=O)[C@H](CC(C)C)NC(=O)[C@H](CC(N)=O)NC(=O)CNC(=O)CNC(=O)[C@H](Cc1ccccc1)N(C)C(=O)CNC(=O)[C@@H](C)NC(=O)[C@@H](N)Cc1ccc(O)cc1)C(N)=O | 1500 nM | 59 nM | 2.8 nM | 
3 | CC(C)C[C@H](NC(=O)[C@H](CO[C@@H]1O[C@H](CO)[C@@H](O)[C@H](O)[C@H]1O)NC(=O)[C@H](CCCCN)NC(=O)[C@H](CC(C)C)NC(=O)[C@H](C)NC(=O)[C@H](CCC(=O)O)NC(=O)[C@H](CCC(=O)O)NC(=O)C(C)(C)NC(=O)[C@H](CC(C)C)NC(=O)[C@H](CC(N)=O)NC(=O)CNC(=O)CNC(=O)[C@H](Cc1ccccc1)N(C)C(=O)CNC(=O)[C@@H](C)NC(=O)[C@@H](N)Cc1ccc(O)cc1)C(N)=O |  |  |  | Activity [4]: 0%; Activity [5]: 0%
4 | CC(C)C[C@H](NC(=O)[C@H](CO[C@@H]1O[C@H](CO)[C@@H](O)[C@H](O)[C@H]1O)NC(=O)[C@H](CCCCN)NC(=O)[C@H](CC(C)C)NC(=O)[C@H](C)NC(=O)[C@H](CC(N)=O)NC(=O)[C@H](CCCCN)NC(=O)C(C)(C)NC(=O)[C@H](CC(C)C)NC(=O)[C@H](CC(N)=O)NC(=O)CNC(=O)CNC(=O)[C@H](Cc1ccccc1)N(C)C(=O)CNC(=O)[C@@H](C)NC(=O)[C@@H](N)Cc1ccc(O)cc1)C(N)=O | 430 nM | 11 nM | 0.24 nM | 
5 | CC(C)C[C@H](NC(=O)[C@H](CO[C@@H]1O[C@H](CO)[C@@H](O)[C@H](O)[C@H]1O)NC(=O)[C@H](CCCCN)NC(=O)[C@H](CC(C)C)NC(=O)[C@H](C)NC(=O)[C@H](CCCCN)NC(=O)[C@H](CCCCN)NC(=O)C(C)(C)NC(=O)[C@H](CC(C)C)NC(=O)[C@H](CC(N)=O)NC(=O)CNC(=O)CNC(=O)[C@H](Cc1ccccc1)N(C)C(=O)CNC(=O)[C@@H](C)NC(=O)[C@@H](N)Cc1ccc(O)cc1)C(N)=O |  | 430 nM | 21 nM | Activity [4]: 0%
6 | CC(C)C[C@H](NC(=O)[C@H](CO[C@@H]1O[C@H](CO)[C@@H](O)[C@H](O)[C@H]1O)NC(=O)[C@H](CCCCN)NC(=O)[C@H](CC(C)C)NC(=O)[C@H](C)NC(=O)[C@H](CCCCN)NC(=O)[C@H](CCC(=O)O)NC(=O)C(C)(C)NC(=O)[C@H](CC(C)C)NC(=O)[C@H](CC(N)=O)NC(=O)CCNC(=O)[C@H](Cc1ccccc1)N(C)C(=O)CNC(=O)[C@@H](C)NC(=O)[C@@H](N)Cc1ccc(O)cc1)C(N)=O | 1400 nM | 200 nM | 4.8 nM | 
7 | CC(C)C[C@H](NC(=O)[C@H](CO[C@@H]1O[C@H](CO)[C@@H](O)[C@H](O)[C@H]1O)NC(=O)[C@H](CCCCN)NC(=O)[C@H](CC(C)C)NC(=O)[C@H](C)NC(=O)[C@H](CCCCN)NC(=O)[C@H](CCC(=O)O)NC(=O)C(C)(C)NC(=O)[C@H](CC(C)C)NC(=O)[C@H](CC(N)=O)NC(=O)[C@H](C)NC(=O)[C@H](CC(C)C)NC(=O)[C@H](Cc1ccccc1)NC(=O)CNC(=O)[C@@H](NC(=O)[C@@H](N)Cc1ccc(O)cc1)[C@@H](C)O)C(N)=O (H-YTGFLANL[Aib]EKALKS(βGlc)L-NH2) | 21 nM | 9.7 nM | 39 nM | 
8 | CC(C)C[C@H](NC(=O)[C@H](CO[C@@H]1O[C@H](CO)[C@@H](O)[C@H](O)[C@H]1O)NC(=O)[C@H](CCCCN)NC(=O)[C@H](CC(C)C)NC(=O)[C@H](C)NC(=O)[C@H](CCCCN)NC(=O)[C@H](CCC(=O)O)NC(=O)C(C)(C)NC(=O)[C@H](CC(C)C)NC(=O)[C@H](CC(N)=O)NC(=O)[C@@H]1CCCN1C(=O)CCNC(=O)[C@H](Cc1ccccc1)N(C)C(=O)CNC(=O)[C@@H](C)NC(=O)[C@@H](N)Cc1ccc(O)cc1)C(N)=O | 1200 nM | 100 nM | 5.6 nM | 
9 | CC(C)C[C@H](NC(=O)[C@H](CO[C@@H]1O[C@H](CO)[C@@H](O)[C@H](O)[C@H]1O)NC(=O)[C@H](CCCCN)NC(=O)[C@H](CC(C)C)NC(=O)[C@H](C)NC(=O)[C@H](CCCCN)NC(=O)[C@H](CCC(=O)O)NC(=O)C(C)(C)NC(=O)[C@H](CC(C)C)NC(=O)[C@H](CC(N)=O)NC(=O)[C@H]1CCCN1C(=O)[C@H](CC(C)C)NC(=O)[C@H](Cc1ccccc1)NC(=O)CNC(=O)[C@@H](NC(=O)[C@@H](N)Cc1ccc(O)cc1)[C@@H](C)O)C(N)=O |  |  |  | Ki ([1]; cho): 73 nM; Ki ([2]; cho): 78 nM; Ki ([3]; cho): 27 nM
10 | CC(C)C[C@H](NC(=O)[C@H](CO[C@@H]1O[C@H](CO)[C@@H](O)[C@H](O)[C@H]1O)NC(=O)[C@H](CC(N)=O)NC(=O)[C@H](CC(C)C)NC(=O)[C@H](C)NC(=O)[C@H](CC(N)=O)NC(=O)[C@H](CC(N)=O)NC(=O)C(C)(C)NC(=O)[C@H](CC(C)C)NC(=O)[C@H](CC(N)=O)NC(=O)CNC(=O)CNC(=O)[C@H](Cc1ccccc1)N(C)C(=O)CNC(=O)[C@@H](C)NC(=O)[C@@H](N)Cc1ccc(O)cc1)C(N)=O |  | 340 nM | 5.2 nM | Activity [4]: 22%
11 | CC(C)C[C@H](NC(=O)[C@H](CO[C@@H]1O[C@H](CO)[C@@H](O)[C@H](O)[C@H]1O)NC(=O)[C@H](CCCCN)NC(=O)[C@H](CC(C)C)NC(=O)[C@H](C)NC(=O)[C@H](CCCCN)NC(=O)[C@H](CCC(=O)O)NC(=O)C(C)(C)NC(=O)[C@H](CC(C)C)NC(=O)[C@H](CC(N)=O)NC(=O)[C@@H]1CCCN1C(=O)[C@H](Cc1ccccc1)N(C)C(=O)CNC(=O)[C@@H](C)NC(=O)[C@@H](N)Cc1ccc(O)cc1)C(N)=O |  | 340 nM | 8.8 nM | Activity [4]: 31%
12 | CC(C)C[C@H](NC(=O)[C@H](CO[C@@H]1O[C@H](CO)[C@@H](O)[C@H](O)[C@H]1O)NC(=O)[C@H](CCCCN)NC(=O)[C@H](CC(C)C)NC(=O)[C@H](C)NC(=O)[C@H](CCCCN)NC(=O)[C@H](CCC(=O)O)NC(=O)C(C)(C)NC(=O)[C@H](CC(C)C)NC(=O)[C@H](CC(N)=O)NC(=O)CNC(=O)[C@H](CC(C)C)NC(=O)[C@H](Cc1ccccc1)NC(=O)CNC(=O)[C@@H](NC(=O)[C@@H](N)Cc1ccc(O)cc1)[C@@H](C)O)C(N)=O (H-YTGFLGNL[Aib]EKALKS(βGlc)L-NH2) | 31 nM | 14 nM | 26 nM | 
13 | CC(C)C[C@H](NC(=O)[C@H](CO[C@@H]1O[C@H](CO)[C@@H](O)[C@H](O)[C@H]1O)NC(=O)[C@H](CCCCN)NC(=O)[C@H](CC(C)C)NC(=O)[C@H](C)NC(=O)[C@H](CCCCN)NC(=O)[C@H](CCC(=O)O)NC(=O)C(C)(C)NC(=O)[C@H](CC(C)C)NC(=O)[C@H](CC(N)=O)NC(=O)[C@@H]1CCCN1C(=O)CNC(=O)[C@H](Cc1ccccc1)N(C)C(=O)CNC(=O)[C@@H](C)NC(=O)[C@@H](N)Cc1ccc(O)cc1)C(N)=O | 840 nM | 45 nM | 3.2 nM | 
14 | CC(C)C[C@H](NC(=O)[C@H](CO[C@@H]1O[C@H](CO)[C@@H](O)[C@H](O)[C@H]1O)NC(=O)CCCNC(=O)[C@H](CC(C)C)NC(=O)[C@H](Cc1ccccc1)NC(=O)CNC(=O)[C@@H](NC(=O)[C@@H](N)Cc1ccc(O)cc1)[C@@H](C)O)C(N)=O (H-YTGFL[GABA]S(βGlc)L-NH2) | 15 nM | 71 nM | 6.6 nM | A50 [6]: 0.06 nmol; A50 [7]: 2.54 µmol/kg
15 | CC(C)C[C@H](NC(=O)[C@H](CO)NC(=O)CCCNC(=O)[C@H](CC(C)C)NC(=O)[C@H](Cc1ccccc1)NC(=O)CNC(=O)[C@@H](NC(=O)[C@@H](N)Cc1ccc(O)cc1)[C@@H](C)O)C(N)=O (H-YTGFL[GABA]SL-NH2) | 6.6 nM | 39 nM | 3.8 nM | A50 [6]: 0.06 nmol; A50 [7]: >11.3 µmol/kg
